ChEMBL document CHEMBL1145192, “Discovery of a novel class of reversible non-peptide caspase inhibitors via a structure-based approach” (J Med Chem, 2005)

Key:
[1] = target: T1, Caspase-7 (Homo sapiens, UniProt P55210); test: Inhibitory concentration against caspase-7 expressed in Escherichia coli. BL21(DE3) by fluorometric assay
T1 sequence (P55210 whole entry): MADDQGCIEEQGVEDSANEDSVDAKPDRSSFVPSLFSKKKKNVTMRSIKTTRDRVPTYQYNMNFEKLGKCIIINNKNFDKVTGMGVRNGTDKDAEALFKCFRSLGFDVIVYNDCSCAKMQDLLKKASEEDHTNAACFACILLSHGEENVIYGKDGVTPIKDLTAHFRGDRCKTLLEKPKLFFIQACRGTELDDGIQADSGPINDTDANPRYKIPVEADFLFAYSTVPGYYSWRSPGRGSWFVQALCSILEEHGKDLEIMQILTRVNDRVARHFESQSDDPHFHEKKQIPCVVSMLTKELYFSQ

[2] = target: T2, Caspase-8 (Homo sapiens, UniProt Q14790); test: Inhibitory concentration against caspase-8 expressed in Escherichia coli. BL21(DE3) by fluorometric assay
T2 sequence (Q14790 217-374 limits assumed): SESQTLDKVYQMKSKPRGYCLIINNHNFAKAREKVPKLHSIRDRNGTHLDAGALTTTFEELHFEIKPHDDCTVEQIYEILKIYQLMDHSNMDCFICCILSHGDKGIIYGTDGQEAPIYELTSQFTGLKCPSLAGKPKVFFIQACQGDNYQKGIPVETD
T2 sequence (Q14790 385-479 limits assumed): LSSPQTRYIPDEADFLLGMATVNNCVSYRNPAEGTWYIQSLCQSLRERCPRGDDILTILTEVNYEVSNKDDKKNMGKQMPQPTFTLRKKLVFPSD

[3] = target: T3, Caspase-3 (Homo sapiens, UniProt P42574); test: Inhibitory concentration against caspase-3 expressed in Escherichia coli. BL21(DE3) by fluorometric assay
T3 sequence (P42574 whole entry): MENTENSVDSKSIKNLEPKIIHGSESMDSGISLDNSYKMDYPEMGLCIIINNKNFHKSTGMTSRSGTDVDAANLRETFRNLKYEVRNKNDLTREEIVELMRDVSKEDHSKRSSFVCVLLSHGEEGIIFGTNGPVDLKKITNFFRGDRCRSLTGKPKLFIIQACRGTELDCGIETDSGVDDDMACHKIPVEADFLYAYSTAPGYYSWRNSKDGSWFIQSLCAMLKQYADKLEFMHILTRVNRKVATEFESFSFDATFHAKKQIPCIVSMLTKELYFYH

[4] = target: T2, Caspase-8; test: Binding affinity against caspase-8 expressed in Escherichia coli. BL21(DE3) by fluorometric assay
Procedure, shortened: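 E. coli-expressed active caspase-8, titrated with Z-VAD-FMK, 25-50 nM, with 40 µM Ac-IETD-AFC in 10 mM phosphate buffer (pH 7.5), 10 mM NaCl. Fluorescence at ex 405 / em 505 nm, followed kinetically over 30 min at room temperature. Ki from Lineweaver-Burk double-reciprocal analysis over varied substrate concentrations, assuming competitive inhibition.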

Row | Structure (SMILES) | IC50 [1] | IC50 [2] | IC50 [3] | Ki [4]
1 | Cc1nc(C2COc3ccccc3O2)sc1C(=O)O (configuration not stated) | > 200 µM | > 200 µM | 128 µM | –
2 | O=C(c1csc(C2COc3ccccc3O2)n1)N1CCOCC1 (configuration not stated) | > 200 µM | > 200 µM | 150 µM | –
3 | CN(C)C(=O)c1csc(C2COc3ccccc3O2)n1 (configuration not stated) | > 200 µM | > 200 µM | 129 µM | –
4 | CCOC(=O)c1csc(C2COc3ccccc3O2)n1 (configuration not stated) | – | – | – | 30 µM
5 | CCOC(=O)c1ccc(N/C=C(\C#N)c2nc(-c3cc4cc([N+](=O)[O-])ccc4oc3=O)cs2)cc1 | – | – | > 100 µM | –
6 | CCOC(=O)c1sc(C2COc3ccccc3O2)nc1C (configuration not stated) | > 200 µM | > 200 µM | – | –
7 | COc1ccc(N/C=C(\C#N)c2nc(-c3cc4cc([N+](=O)[O-])ccc4oc3=O)cs2)cc1 | – | – | > 1000 µM | –

More lines, now with the values ahead:

Row | IC50 [1] | IC50 [2] | IC50 [3] | Ki [4] | Structure (SMILES)
8 | > 200 µM | 62 µM | – | – | O=C(Sc1cccs1)c1csc(C2COc3ccccc3O2)n1 (configuration not stated)
9 | 170 µM | 75 µM | > 200 µM | – | O=C(O)c1csc(C2COc3ccccc3O2)n1 (configuration not stated)
10 | > 200 µM | 60 µM | – | – | O=C(Oc1ccccc1)c1csc(C2COc3ccccc3O2)n1 (configuration not stated)
11 | > 200 µM | > 200 µM | – | – | O=C(Oc1ccc(Cl)cc1)c1csc(C2COc3ccccc3O2)n1 (configuration not stated)
12 | – | – | – | 2.7 µM | FC(F)(F)c1cccc(-c2csc(C3COc4ccccc4O3)n2)c1 (configuration not stated)
13 | > 200 µM | 60 µM | 133 µM | – | O=C(NCc1ccco1)c1csc(C2COc3ccccc3O2)n1 (configuration not stated)
